Runt-CBFb FRET = inhibitors of RUNX1 Runt–CBFb binding, primary screen, biochemical, FRET, Cerulean-Runt, Venus-CBFb, uHTS | inhibition, % at 20 µM | Runt-related transcription factor 1 (Homo sapiens) + Core-binding factor subunit beta … | Cerulean-Runt/Venus-CBFb FRET ratio 530/480, 1 h | 220,000 compounds, 0.46% hits;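 active = inhibition over about 50% at 20 µM in the single-dose screen, limit read from the data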
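Buffer or medium: Tris pH 7.5 buffer with BSA. Assay system: Cerulean-labeled Runt domain protein. Amount: each fluorescent fusion protein 100 nM. Read-out basis: loss of energy transfer signal. Incubation: 1 h compound exposure, room temperature. Probe or stimulus: Venus-CBFb binding partner, 100 nM. Detection: FRET, excitation 422 nm, emission at 530 and 480 nm.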
RanGTP-Impb inh = inhibitors of RanGTP-importin-beta interaction, primary screen, biochemical, FRET, CFP-Ran, YFP-importin-beta, homogeneous; cell-free CFP-Ran/YFP-importin-beta FRET ratio; inhibition, % (concentration not given with the values); 300,000 compounds, 1.1% hits;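 active = more than half of the replicate wells show a fall in the fluorescence ratio signal beyond about 16%, limit read from the data, passing the limit was not always enough; inconclusive = exactly half of the replicate wells pass the set limit; inactive = fewer than half of replicates pass the limit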
Hck Nef HTS = inhibitors of Nef-activated human Hck kinase, primary screen, biochemical, Z-Lyte FRET, 384-well, Hck-YEEI | Tyrosine-protein kinase HCK (Homo sapiens), P08631 | Recombinant Hck-YEEI plus Nef, Z-Lyte FRET kinase assay | inhibition, % at 20 µM | 220,000 compounds, 0.68% hits | AID 463187, 2010;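 active = Hck-Nef kinase inhibition above about 50%, limit read from the data; inactive = inhibition below that limit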
Target sequence (P08631 whole entry, looked up): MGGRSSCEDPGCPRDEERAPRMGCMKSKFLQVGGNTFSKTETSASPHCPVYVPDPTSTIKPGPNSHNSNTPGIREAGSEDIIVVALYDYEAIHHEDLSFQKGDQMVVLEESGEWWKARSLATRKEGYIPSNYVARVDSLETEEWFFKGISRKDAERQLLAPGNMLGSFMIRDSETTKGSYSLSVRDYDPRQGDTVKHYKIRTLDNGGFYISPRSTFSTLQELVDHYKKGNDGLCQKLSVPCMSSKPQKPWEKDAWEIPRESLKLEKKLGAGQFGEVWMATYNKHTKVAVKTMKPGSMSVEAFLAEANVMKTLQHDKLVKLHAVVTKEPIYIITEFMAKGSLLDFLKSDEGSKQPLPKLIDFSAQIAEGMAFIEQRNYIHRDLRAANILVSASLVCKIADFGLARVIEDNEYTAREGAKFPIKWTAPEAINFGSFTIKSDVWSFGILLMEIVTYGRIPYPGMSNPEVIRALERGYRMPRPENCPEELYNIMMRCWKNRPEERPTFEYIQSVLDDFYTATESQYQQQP
Runt-SMMHC FRET = inhibitors of RUNX1 Runt–CBFb-SMMHC binding, primary screen, biochemical, FRET, Cerulean-Runt, Venus-CBFb-SMMHC, uHTS; Cerulean-Runt/Venus-CBFb-SMMHC FRET ratio 530/480, 1 h; 220,000 compounds, 0.74% hits; inhibition, % at 20 µM; AID 1434, 2008;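 active = mean inhibition across duplicate retests at 20 µM reaching about 50%, limit read from the data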;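 note: inhibitors lower the FRET ratio by blocking Runt binding to CBFb-SMMHC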
Large screens that a line does not name were inactive. Rows were chosen to be rich in hits. Some 1.8% of all compounds tested hit in one or more screens of this group.

CCCC(=O)Oc1ccc2c(C)cc(=O)oc2c1	RanGTP-Impb inh inconclusive, Hck Nef HTS 77
CCCc1nn2c(N)c(/C=C3\C=Nc4ccccc43)c(=O)nc2s1	none
Cc1cc(=O)oc2cc(OCCCN3C(=O)c4ccccc4C3=O)ccc12	none
Cc1csc2c(=O)sc(NC(=O)c3ccco3)nc12	Runt-SMMHC FRET 59
CCCCOC(=S)NC(=O)c1sc2ccccc2c1Cl	RanGTP-Impb inh 29
CCC(=O)Oc1ccc2c(c1)O/C(=C\c1ccco1)C2=O	Runt-SMMHC FRET 81
CC(=O)Oc1ccc(C(=O)NCc2ccc3c(c2)OCO3)cc1	none (no result: Runt-CBFb FRET, Hck Nef HTS, Runt-SMMHC FRET)
COc1cc(-c2ccc3c(=O)c4ccccc4n(C)c3c2)cc(OC)c1OC	RanGTP-Impb inh 57 (no result: Runt-CBFb FRET, Hck Nef HTS, Runt-SMMHC FRET)
COc1cc(C2/C(=C(\O)c3ccc4c(c3)CC(C)O4)C(=O)C(=O)N2CCCn2ccnc2)cc(OC)c1OC (stereo unspecified)	none (no result: Runt-CBFb FRET, Hck Nef HTS, Runt-SMMHC FRET)
CC(C)C(=O)N1CCC(n2nccc2NC(=O)CCc2ccccc2)CC1	none (no result: Runt-CBFb FRET, Hck Nef HTS, Runt-SMMHC FRET)
CCCCN(C)CC(O)Cn1cc(/C=C/C(=O)c2ccc(OCC)cc2)c2ccccc21 (stereo unspecified)	RanGTP-Impb inh 25 (no result: Runt-CBFb FRET, Hck Nef HTS, Runt-SMMHC FRET)
Cc1cc2nc(=O)c(/C=C3\C=Nc4ccccc43)c(N)n2o1	RanGTP-Impb inh 47
CC1(C)N([O-])c2cc([N+](=O)[O-])ccc2[N+]1=O	Runt-CBFb FRET 63.1, Runt-SMMHC FRET 85.1 (no result: RanGTP-Impb inh)
CCN1CCN(c2nc3ccccn3c(=O)c2/C=C(\C#N)S(=O)(=O)c2ccccc2)CC1	RanGTP-Impb inh 77
COc1cccc(NC(=O)Nc2c(C)n(C)n(-c3ccccc3)c2=O)c1	RanGTP-Impb inh 115
COc1ccc2nc(SCC(=O)NCc3ccc4c(c3)OCO4)[nH]c2c1	none
O=C(O)c1ccccc1C(=O)c1ccc(-c2ccccc2)cc1	none (no result: Runt-CBFb FRET, Hck Nef HTS, Runt-SMMHC FRET)
COC(CNC(=O)c1ccc2nc(-c3cccs3)c(-c3cccs3)nc2c1)OC	RanGTP-Impb inh 43.1
Cc1cccn2c(=O)c3cc(C#N)c(=NC(=O)c4ccncc4)n(CCCOC(C)C)c3nc12	Runt-CBFb FRET 97, RanGTP-Impb inh 140
COc1ccc(OC)c(CN2CCN(Cc3cc(=O)oc4cc(O)ccc34)CC2)c1	RanGTP-Impb inh 61 (no result: Runt-CBFb FRET, Hck Nef HTS, Runt-SMMHC FRET)
COCc1ccc(C(=O)NC2CC(C)(C)Cc3c2cnn3-c2ccc(OC)cc2)o1 (stereo unspecified)	none (no result: Runt-CBFb FRET, Hck Nef HTS, Runt-SMMHC FRET)
CCn1nc(NC(=O)c2cccnc2)c2cc3ccccc3nc21	RanGTP-Impb inh 18.7
CCn1nc(NC(=O)c2cccs2)c2cc3ccccc3nc21	RanGTP-Impb inh 38.8
OCCCNC(=S)Nc1ccc2nc(-c3ccccn3)c(-c3ccccn3)nc2c1	RanGTP-Impb inh 36
COc1ccc(CCNC(=O)COc2ccc(S(=O)(=O)NC(C)C)cc2Cl)cc1OC	none
Cc1ccc(S(=O)(=O)Nc2nc3ccccc3nc2Nc2cccc(S(=O)(=O)N3CCCC3)c2)cc1	RanGTP-Impb inh 30, Runt-SMMHC FRET 90
CCN(CC)C(=O)c1ccc(CS(=O)(=O)Cc2ccccc2)cc1	none (no result: Runt-CBFb FRET, Hck Nef HTS, Runt-SMMHC FRET)
O=C1CC(c2ccccc2)CN1C(=O)c1cccnc1 (stereo unspecified)	none
N#Cc1c(-c2cccc(Br)c2)cc(-c2ccco2)[nH]c1=O	RanGTP-Impb inh 71.5, Runt-SMMHC FRET 90.5
O=C(NC(C(=O)N/N=C/c1ccccc1)c1n[nH]c(=O)c2ccccc12)c1ccccc1 (stereo unspecified)	none
Cn1c2ccccc2c(=O)c2ccc(-c3ccc4c(c3)OCO4)cc21	RanGTP-Impb inh 49 (no result: Runt-CBFb FRET, Hck Nef HTS, Runt-SMMHC FRET)
CCN(CCO)c1cc(Cl)nc(SC)n1	RanGTP-Impb inh 69.1
CC(=O)c1cc2c(s1)-c1cc(F)ccc1OC2	Runt-SMMHC FRET 88.1
CCN(Cc1ccccc1)Cc1nnnn1Cc1ccccc1	none
CC1CC2(CCCC2)N(C(=O)c2ccccc2)Cc2ccccc21 (stereo unspecified)	none
C=CCN(c1ccccc1Cl)S(=O)(=O)c1cc(C(=O)N2CCCC2)ccc1Cl	none
Cc1csc2c(=O)sc(NC(=O)c3cccs3)nc12	Runt-SMMHC FRET 87
NC1=C(c2ccc([N+](=O)[O-])cc2)C(=O)CO1	none
Cn1cc(CN2CCC[C@H]2CO)c(-c2cccc(Cl)c2)n1	RanGTP-Impb inh 110.4
CN1C(=O)Cc2cc(S(=O)(=O)N3CCOCC3)ccc21	RanGTP-Impb inh 39
O=C(Cc1ccccc1Cl)Nc1cccnc1	none
O=c1[nH]c2ccccc2nc1-c1cccs1	Runt-CBFb FRET 91, Runt-SMMHC FRET 169
CCOc1ccc(C2C=C(c3ccccc3)Nc3ncnn32)cc1 (stereo unspecified)	none
COc1ccccc1CNc1nc(-c2cc(C)n(C)c2C)cs1	Hck Nef HTS 67.1 (no result: RanGTP-Impb inh)
CCCCCCOC(=O)C(C#N)c1nc2ccccc2nc1N1CCN(C)CC1 (stereo unspecified)	RanGTP-Impb inh 22.6
C=CCn1c(O)c(N=NC(=S)Nc2ccccc2F)c2ccccc21	none
CCOC(=O)/C=C1\SCC(=O)N1CC(=O)Nc1ccc(OC)c(OC)c1	none
Cc1ccc(C2NC(=O)c3ccccc3N2)s1 (stereo unspecified)	none
N#CC1=C(N)SC(N)=C(C#N)C1c1ccoc1	RanGTP-Impb inh 40
O=C(CCCOc1ccc(Cl)cc1Cl)NCCCn1ccnc1	none
Fc1cccc(NC(=S)NNc2ccccc2)c1	none (no result: Runt-CBFb FRET, Hck Nef HTS, Runt-SMMHC FRET)
CCN(CC)CCCNC(=S)N(Cc1ccco1)Cc1cc2cc3c(cc2[nH]c1=O)OCCO3	none
COCCCNC(=O)CCCCCNS(=O)(=O)c1ccc(Br)cc1	none
Cc1cc(C)nc(SCC(=O)NC2=NN=C(c3ccc(Br)cc3)CS2)n1	RanGTP-Impb inh 37.9 (no result: Runt-CBFb FRET)
Cc1ccc(C)c(NC(=O)/C(C#N)=C/c2cn(CC(=O)NCc3ccco3)c3ccccc23)c1	RanGTP-Impb inh 98
O=C(CN1C(=O)NC(Cc2c[nH]c3ccccc23)C1=O)NCC(F)(F)F (stereo unspecified)	none (no result: Runt-CBFb FRET, Hck Nef HTS, Runt-SMMHC FRET)
CC1(C)Cc2c(cnn2-c2cccc(F)c2)C(NC(=O)CCc2cnccn2)C1 (stereo unspecified)	none (no result: Runt-CBFb FRET, Hck Nef HTS, Runt-SMMHC FRET)
O=C(Nn1c(O)c(C=C2N=c3ccccc3=N2)sc1=S)c1ccc(Cl)cc1	RanGTP-Impb inh 33
COC(=O)Cn1c2ccc(C)cc2c2nc3ccccc3nc21	RanGTP-Impb inh 20 (no result: Runt-CBFb FRET, Hck Nef HTS, Runt-SMMHC FRET)
CC1=C(C(=O)OCC2CCCO2)C(c2cccc(C(F)(F)F)c2)C2=C(CC(c3ccco3)CC2=O)N1 (stereo unspecified)	none
CCOc1ccc2nc(NCCCNS(=O)(=O)c3ccc(F)cc3)c(C#N)cc2c1	RanGTP-Impb inh 131.9 (no result: Runt-CBFb FRET, Runt-SMMHC FRET)
CCCCC1OC2(C)OC(=N)C1(C#N)C(C#N)(C#N)C2c1ccccc1 (stereo unspecified)	none (no result: RanGTP-Impb inh)
